Compound activity as filed in PubChem.
Only some compounds are listed: those with a hit (about 1.9% of all), similar ones and a draw of the others.
core dimer inh – blocks dimerization of HCV core protein | inhibition, % at 5 µM | 300,000 tested, 0.33% active | TR-FRET GST/Flag-core106 dimerization, 1536-well;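 active = inhibition above the mean of all tested compounds plus 3 SD, set per screening campaign, cut at about 45% in these data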
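assay system = GST-tagged and Flag-tagged HCV core protein residues 1-106 | controls = unlabelled core106 and no-GST-core106 wells | incubation = compound-protein-antibody incubation 4 h at 22.5 °C | probe or stimulus = Eu donor and XL665 acceptor anti-tag antibodies | read-out = % inhibition based on acceptor/donor emission ratio | signal = TR-FRET 671 and 617 nm emission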
Rce1 inh – inhibitors of yeast Ras-converting enzyme; Q03530; yeast membranes, quenched prenylated peptide cleavage fluorescence; calls only; 290,000 tested, 0.27% active; AID 2563;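 active = fall in fluorescence gain of 50% or more versus controls, with final raw signal at or below 3038400; inconclusive = same 50% fall but final raw signal above 3038400; inactive = fall in fluorescence gain under 50%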;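 note: plate controls were neutral control wells for no effect and wells lacking membranes for full effect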
Target sequence (Q03530 whole entry, looked up): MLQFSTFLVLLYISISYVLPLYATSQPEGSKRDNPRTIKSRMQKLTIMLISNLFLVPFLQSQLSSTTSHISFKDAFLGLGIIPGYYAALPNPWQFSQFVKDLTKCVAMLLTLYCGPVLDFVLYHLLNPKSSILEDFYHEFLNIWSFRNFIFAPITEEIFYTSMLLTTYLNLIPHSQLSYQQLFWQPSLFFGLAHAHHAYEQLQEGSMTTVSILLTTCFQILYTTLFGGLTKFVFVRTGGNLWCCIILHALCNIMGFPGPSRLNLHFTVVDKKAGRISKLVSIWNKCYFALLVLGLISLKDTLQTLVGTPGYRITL
NadD block – blocks S. aureus nicotinate mononucleotide adenylyltransferase. 360,000 tested, 0.78% active. purified NadD enzyme, colorimetric absorbance read-out. AID 602399. inhibition, % at 20 µM; in the data active = inhibition above about 26%
Tb MetRS inh – Trypanosoma brucei MetRS inhibition; purified T. brucei MetRS, ATP depletion, Kinase-Glo luminescence; inhibition, % at 11.9 µM; 360,000 tested, 0.4% active; AID 624268;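 active = inhibition above a per-plate cutoff of the control wells' mean inhibition plus 3 SD, cut at about 5.5% in these data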;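 note: 0% = DMSO wells median and 100% = median of wells with control inhibitor compound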
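Material – parasite MetRS enzyme · Medium – HEPES-MgCl2-KCl buffer plus DTT, spermine, BSA, pyrophosphatase · Reagent – ATP, methionine and E. coli bulk tRNA substrates · Times – 15 min enzyme-compound preincubation, 2 h reaction, 10 min detection, 25 °C · Measured by – luminescence of leftover ATP · Evaluation – percent inhibition relative to median high and low control wells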
Pemphigus Ab inh – blocks pemphigus antibody binding to human desmoglein-3 | P32926 | DSG3-coupled beads, scFv-anti-DSG3-GFP binding, flow cytometry; active compounds read low | binding (percent of control), % at 10 µM | 310,000 tested, 0.48% active | AID 588358;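 active = binding more than 3 SD below its plate's average and above zero; inconclusive = below that plate limit but binding exactly zero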;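 note: hits lower antibody fragment binding to DSG3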
NadD inh conf – confirmation of Staphylococcus aureus NadD inhibitors. purified S. aureus NadD, colorimetric enzyme assay. 2,000 tested, 13% active. inhibition, % at 20 µM. shares compounds with NadD block. AID 624309; in the data active = inhibition mostly above about 42%, no sharp cut-off; inactive = mostly below about 42%
* hit, by the source's call; i = inactive; ? = inconclusive; . = not tested or not shown; + = active, no number.

SMILES	core dimer inh	Rce1 inh	NadD block	Tb MetRS inh	Pemphigus Ab inh	NadD inh conf
CCC(NC(=O)NCCCn1ccnc1)(C(F)(F)F)C(F)(F)F	-1	i	-5	-1	106	.
COc1ccc(C)cc1S(=O)(=O)Nc1cccc(-c2ccc(N3CCCCCC3)nn2)c1	17	i	31*	0	.	28
Cc1cc2cc(CNC(=S)NCc3ccccc3)ccc2n1C	4	i	52*	0	.	-10
O=C(Nc1ccc2c(c1)OCO2)C1CCN(S(=O)(=O)c2cccs2)CC1	7	i	4	-1	96	.
Cc1ccc(Cn2c(C(C)Nc3nc(-c4ccc(C)cc4)cs3)nc3cc(Cl)c(Cl)cc32)cc1 (configuration not stated)	-26	i	35*	0	96	25
COc1ccccc1OC(C)C(=O)N1CCC(Cc2ccccc2)CC1 (configuration not stated)	-3	.	3	-1	101	.
O=S(=O)(O)c1cc(O)c2ccc(Nc3ccccc3)cc2c1	.	.	33*	0	44*	66*
Cc1cccc(NCc2ccc(O)c3ncccc23)c1	-2	i	37*	0	100	27
CCCCn1c(-c2ccc(C(C)(C)C)cc2)nc2cc3[nH]c(=O)c(C(C)C)nc3cc21	19	i	36*	1	100	4
O=C(NC1CCCCC1)c1cc(S(=O)(=O)N2CCN(c3ccccc3)CC2)ccc1Cl	.	.	-1	0	98	.
Cc1cc(C)c(NC(=O)COc2nc3ccccc3nc2C)c(C)c1	-2	i	0	0	102	.
Cc1cc(C(=O)NCC(=O)OCC(=O)NCC2CCCO2)ccc1[N+](=O)[O-] (configuration not stated)	.	.	-2	0	50*	.
CCOC(=O)C1=C(C)c2ccccc2OC1(CC)C(=O)OCC (configuration not stated)	.	.	-3	-1	95	.
O=C(CC1C[C@H](C(=O)N2CCCCC2)[C@@]2(CCc3ccccc3)c3[nH]c4ccccc4c3CCN2C1=O)NCCC1=CCCCC1 (some centres not stated)	.	.	18	-1	99	.
Cc1ccc2nc(NNC(=O)c3ccc4c(c3)OCCO4)sc2c1	-1	i	2	0	96	.
CC1=CC2=NC(=O)CC(C)(C(=O)N(CC(=O)NC3CCCC3)Cc3ccc(Cl)cc3)N2C=C1 (configuration not stated)	10	i	4	0	101	.
COc1cccc(OC)c1OCc1cc(C2C3CCCC=C3C(C#N)=C(N)C2(C#N)C#N)c(C)cc1C (configuration not stated)	56*	i	20	-1	100	.
C/C(=N\NC(=O)c1cccc(N/N=C(\C)c2ccco2)c1)c1ccco1	.	i	38*	-1	88	45
Cc1ccc(C)c(N2CCN(C(=O)c3ccc(Cn4c(=S)[nH]c5ccc(N6CCOCC6)cc5c4=O)cc3)CC2)c1	48*	i	30*	0	.	-3
CCN(CC)c1ccc(S(=O)(=O)Nc2cc(Cl)ccc2Cl)cc1NC(=S)NC(=O)C1CCCC1	34	i	31*	0	99	15
C=CCn1c(=NC(=O)c2sc3ccccc3c2Cl)sc2cc(S(N)(=O)=O)ccc21	-1	i	36*	-1	87	0
Cc1cc(C)n2nc(SCC(=O)Nc3c(C)nn(-c4ccccc4)c3C)nc2n1	-4	i	-2	-1	102	.
CCCCOc1ccc(Cc2c(COCC)[nH]c(=S)[nH]c2=O)cc1	10	+	4	0	101	.
CCOC(=O)c1ccc(N=C2C(=S)N(c3ccc(C(=O)OCC)cc3)C(=N)N2/N=C/c2ccccc2)cc1	14	i	39*	-1	89	13
CCCSC1=N/C(=C\c2ccc3c(c2)OCO3)C(=O)S1	0	i	40*	0	97	-3
SMILES	core dimer inh	Rce1 inh	NadD block	Tb MetRS inh	Pemphigus Ab inh	NadD inh conf
Cc1cc2cc(CNC(=S)Nc3ccc(OC(F)F)cc3)ccc2[nH]1	3	i	-1	0	92	.
COc1ccc(C2=NN(C(=O)COC(=O)c3ccc(NC(=O)CC#N)cc3)C(c3ccco3)C2)cc1 (configuration not stated)	.	.	37*	0	108	19
O=C(O)c1cccc(-c2ccc(/C=c3/sc4nc5ccccc5n4c3=O)o2)c1	5	i	6	0	95	.
CCCCCCCCOC(=O)c1c(CSC(=N)N)n(C)c2cc(Br)c(OC(C)=O)cc12	2	i	42*	0	115	32
O=C(/C=C/c1ccco1)NC(=S)Nc1ccc(O)c(-c2nc3ccccc3s2)c1	25	i	47*	-1	98	0
O=C(c1ccc(F)cc1)N1CCN(C(=O)c2ccc([N+](=O)[O-])cc2)CC1	1	i	-1	-1	106	.
CCc1ccccc1NC(=O)c1ccc(Cn2cc([N+](=O)[O-])cn2)cc1	-1	i	-1	0	111	.
O=C(CC1c2ccccc2C=C(c2ccsc2)N1c1ccc(-c2cccnc2)cc1)C1CC1 (configuration not stated)	.	.	33*	0	.	12
Cc1ccc(C2N(C)c3ccccc3-c3nc4ccccc4n32)o1 (configuration not stated)	6	?	-2	0	.	.
Cc1ccccc1NC(=O)c1cc(-c2ccco2)nc2ccccc12	.	.	12	-1	89	.
COCCn1c(=NC(=O)c2sc3ccccc3c2Cl)sc2cc(S(N)(=O)=O)ccc21	19	i	29*	-2	84	17
COc1ccc(Cl)cc1NC(=O)CCCNC(=O)c1ccc(Cl)cc1	-14	i	-9	0	93	.
Cc1cccn2c(=O)c3cc(C(N)=S)c(=N)n(CCCN4CCOCC4)c3nc12	2	i	36*	0	91	-8
COc1ccc(/C=N/NC(=O)Cc2csc(Nc3cccc(C(F)(F)F)c3)n2)c(OC)c1	23	i	33*	1	96	45
O=C(Nc1ncnc2sc3c(c12)CCCCC3)c1ccccc1	-4	i	-1	-1	.	.
Cc1cc2cc(CNC(=S)NC3CCCCC3)ccc2n1C	13	i	34*	-1	92	6
Cc1noc(C)c1C(=O)Nc1sc2c(c1C(N)=O)CCCCC2	1	i	-3	-1	98	.
CCOc1ccccc1/C=N/NC(=O)Cc1csc(Nc2cccc(C(F)(F)F)c2)n1	24	i	38*	-1	101	24
N=C1S/C(=C\c2ccc(-c3cccc(Cl)c3)o2)C(=O)N1c1nccs1	17	i	76*	0	74	2
O=C(CCCN1CCC(O)(c2ccc(Br)cc2)CC1)c1ccc(F)cc1	-6	.	-3	-1	114	.
C[C@H](CO)N1C[C@H](C)[C@@H](CN(C)S(=O)(=O)c2ccc(F)cc2)Oc2ccc(NC(=O)CCN3CCOCC3)cc2C1=O	.	.	5	0	99	.
COc1ccc(O)c(C(=O)c2cc(SCC(=O)O)c3nc4sc5c(c4c(=O)n3c2)CCCC5)c1	27	i	46*	0	100	36
